Assays:
MDA-MB-231 [1] = assay: Antiproliferative activity against triple negative human MDA-MB-231 cells assessed as reduction in cell growth incubated for 48 hrs by MTT assay; format: functional, cell-based; settings: MDA-MB-231, 48 h
In short: (§1)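 MTT viability: MCF-7 and MDA-MB-231 seeded 1×10^4 cells/well, exposed to DMSO or 0.01-100 μM for 48 h; MTT (5 mg/mL in PBS) added 4 h, formazan dissolved in DMSO, OD 550 nm; quadruplicate wells; IC50 fitted for compounds giving >50% inhibition at 10 µM; at least three independent experiments.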

MCF7 [2] = assay: Antiproliferative activity against ER-positive human MCF7 cells assessed as reduction in cell growth incubated for 48 hrs by MTT assay; format: functional, cell-based; settings: MCF7, 48 h; in short: as §1
MDA-MB-231 [3] = assay: Antiproliferative activity against triple negative human MDA-MB-231 cells assessed as reduction in cell growth at 10 uM incubated for 48 hrs by MTT assay relative to control; format: functional; settings: MDA-MB-231, 48 h; in short: as §1
MCF7 [4] = assay: Antiproliferative activity against ER-positive human MCF7 cells assessed as reduction in cell viability at 10 uM incubated for 48 hrs by MTT assay relative to control; format: functional; settings: MCF7, 48 h; in short: as §1
MCF-10A = assay: Antiproliferative activity against human MCF10A cells assessed as reduction in cell growth incubated for 72 hrs by MTT assay; format: functional, cell-based
In short: (§2)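 MTT viability after 72 h exposure at indicated concentrations; cells seeded at 1×10^3 cells/well (T47D, MDA-MB-468, MCF-10A, MCF-7/ADR) in 96-well plates; quadruplicate wells, independently repeated three times; IC50 as mean ± SE of at least three experiments.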

T47D = assay: Antiproliferative activity against ER-positive human T47D cells assessed as reduction in cell growth incubated for 72 hrs by MTT assay; format: functional, cell-based; in short: as §2
MDA-MB-468 = assay: Antiproliferative activity against triple negative human MDA-MB-468 cells assessed as reduction in cell growth incubated for 72 hrs by MTT assay; format: functional, cell-based; settings: MDA-MB-468, 72 h; in short: as §2
MDA-MB-231 [5] = assay: Potency index, ratio of SMBA1 IC50 to compound IC50 for antiproliferative activity against triple negative human MDA-MB-231 cells assessed as reduction in cell growth incubated for 48 hrs by MTT assay; format: functional
MCF7 [6] = assay: Potency index, ratio of SMBA1 IC50 to compound IC50 for antiproliferative activity against ER-positive human MCF7 cells assessed as reduction in cell growth incubated for 48 hrs by MTT assay; format: functional
MDA-MB-231 [7] = assay: Antitumor activity against triple-negative human MDA-MB-231 cells xenografted in mouse assessed as reduction in tumor growth at 20 mg/kg, ip administered once daily for 7 days; format: functional; settings: MDA-MB-231, ip, 168 h, read-out: GI
In short: (§3)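 Female nude mice (6 weeks) given 2.5×10^6 MDA-MB-231 cells in PBS into third mammary fat pad, randomized into four groups; at 200 mm³ tumor volume dosed i.p. daily for 7 days in 50% DMSO/50% PEG vehicle; tumor volume (0.5×L×W²) and body weight measured daily; one-way ANOVA.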

[8] = Toxicity in mouse xenografted with triple negative human MDA-MB-231 cells assessed as body weight at 20 mg/kg, ip administered once daily for 7 days; format: organism-based; settings: in vivo, 168 h; in short: as §3
MDA-MB-231 [9] = assay: Antitumor activity against triple-negative human MDA-MB-231 cells xenografted in mouse assessed as reduction in tumor growth at 40 mg/kg, ip administered once daily for 7 days; format: functional; settings: MDA-MB-231, ip, 168 h, read-out: GI; in short: as §3
[10] = Toxicity in mouse xenografted with triple negative human MDA-MB-231 cells assessed as body weight at 40 mg/kg, ip administered once daily for 7 days; format: organism-based; settings: in vivo, 168 h; in short: as §3

Structure (SMILES)	IC50 (MDA-MB-231 [1]) [µM]	IC50 (MCF7 [2]) [µM]	inhibition at 10 µM (MDA-MB-231 [3]) [%]	inhibition at 10 µM (MCF7 [4]) [%]	further results
NCCCCOc1ccccc1C=C1c2ccccc2-c2ccc([N+](=O)[O-])cc21	3.66	5.77	> 50	> 50	
O=[N+]([O-])c1ccc2c(c1)C(=Cc1ccccc1OCCN1CCNCC1)c1ccccc1-2	3.5	4.97	> 50	> 50	
NCCOCCOc1ccccc1C=C1c2ccccc2-c2ccc([N+](=O)[O-])cc21	9.35	6.13	> 50	> 50	
O=[N+]([O-])c1ccc2c(c1)C(=Cc1ccccc1Br)c1ccccc1-2	> 10	> 10			
NCCOc1ccccc1C=C1c2ccccc2-c2ccc([N+](=O)[O-])cc21	3.22	3.81	> 50	> 50	IC50 (MCF-10A): 4.37 µM; IC50 (T47D): 9.47 µM; IC50 (MDA-MB-468): 8.73 µM; Ratio IC50 (MDA-MB-231 [5]): 1.7 - 2.2; Ratio IC50 (MCF7 [6]): 1.7 - 2.2; inhibition in vivo at 20 mg/kg (MDA-MB-231 [7]): 57%; Activity [8]: Non-Toxic
NC[C@H](CCl)Oc1ccccc1C=C1c2ccccc2-c2ccc([N+](=O)[O-])cc21	> 10	> 10			
NCCCOc1ccccc1C=C1c2ccccc2-c2ccc([N+](=O)[O-])cc21	5.34	5.13	> 50	> 50	
NCCOc1ccccc1C=C1c2ccccc2-c2ccc(N)cc21	6.03	6.31	> 50	> 50	
CC(=O)N1CCN(CCOc2ccccc2C=C2c3ccccc3-c3ccc([N+](=O)[O-])cc32)CC1	> 10	> 10			
O=[N+]([O-])c1ccc2c(c1)C(=Cc1ccccc1OCCF)c1ccccc1-2	> 10	> 10			
CC(C)[C@H](N)COc1ccccc1C=C1c2ccccc2-c2ccc([N+](=O)[O-])cc21	5.04	4.5	> 50	> 50	
O=[N+]([O-])c1ccc2c(c1)C(=Cc1ccccc1OCCN1CCN(S(=O)(=O)C3CC3)CC1)c1ccccc1-2	> 10				
CC(=O)NCCOc1ccccc1C=C1c2ccccc2-c2ccc([N+](=O)[O-])cc21	> 10	> 10			
NCCOc1ccc(C=C2c3ccccc3-c3ccc([N+](=O)[O-])cc32)cc1	6.4	8.47	> 50	> 50	
Nc1ccccc1C=C1c2ccccc2-c2ccc([N+](=O)[O-])cc21	> 10	> 10			
CN(C)CCNc1ccccc1C=C1c2ccccc2-c2ccc([N+](=O)[O-])cc21	> 10	> 10			
COc1ncccc1C=C1c2ccccc2-c2ccc([N+](=O)[O-])cc21	> 10	> 10			
O=[N+]([O-])c1ccc2c(c1)C(=Cc1cccnc1N1CCNCC1)c1ccccc1-2	4.27	5	> 50	> 50	

Structure (SMILES)	IC50 (MDA-MB-231 [1]) [µM]	IC50 (MCF7 [2]) [µM]	inhibition at 10 µM (MDA-MB-231 [3]) [%]	inhibition at 10 µM (MCF7 [4]) [%]	further results
O=[N+]([O-])c1ccc2c(c1)C(=Cc1ccccc1OCCN1CCCCC1)c1ccccc1-2	8.64	> 10	> 50		
Nc1ccc2c(c1)C(=Cc1ccccc1O)c1ccccc1-2	> 10	> 10			
CN1CCN(c2ncccc2C=C2c3ccccc3-c3ccc([N+](=O)[O-])cc32)CC1	> 10	> 10			
CN1CCN(CCOc2ccccc2C=C2c3ccccc3-c3ccc([N+](=O)[O-])cc32)CC1	> 10	9.58		> 50	
O=[N+]([O-])c1ccc2c(c1)C(=Cc1ccccc1OCCN1CCOCC1)c1ccccc1-2	> 10				
CC(C)(C)OC(=O)NCCOc1ccccc1C=C1c2ccccc2-c2ccc([N+](=O)[O-])cc21	> 10	> 10			
CC[C@H](N)COc1ccccc1C=C1c2ccccc2-c2ccc([N+](=O)[O-])cc21	5.08	4.66	> 50	> 50	
O=[N+]([O-])c1ccc2c(c1)C(=Cc1cccnc1O)c1ccccc1-2	> 10				
CNCCOc1ccccc1C=C1c2ccccc2-c2ccc([N+](=O)[O-])cc21	5.48	4.26	> 50	> 50	
CS(=O)(=O)N1CCN(CCOc2ccccc2C=C2c3ccccc3-c3ccc([N+](=O)[O-])cc32)CC1	> 10				
O=[N+]([O-])c1ccc2c(c1)C(=Cc1ccccc1OC1CCNCC1)c1ccccc1-2	3.53	5.45	> 50	> 50	
NCCOc1cccc(C=C2c3ccccc3-c3ccc([N+](=O)[O-])cc32)c1	4.87	3.77	> 50	> 50	
Nc1ncccc1C=C1c2ccccc2-c2ccc([N+](=O)[O-])cc21	> 10	> 10			
O=[N+]([O-])c1ccc2c(c1)C(=Cc1ccccc1O)c1ccccc1-2	5.6	8.3	> 50	> 50	IC50 (MCF-10A): 7.58 µM; IC50 (T47D): 10.4 µM; IC50 (MDA-MB-468): 16.1 µM; inhibition in vivo at 40 mg/kg (MDA-MB-231 [9]): 51%; Activity [10]: Non-Toxic
CN(C)CCOc1ccccc1C=C1c2ccccc2-c2ccc([N+](=O)[O-])cc21	> 10	> 10			
O=[N+]([O-])c1ccc2c(c1)C(=Cc1ccccc1OCCO)c1ccccc1-2	> 10				
COc1ccccc1C=C1c2ccccc2-c2ccc([N+](=O)[O-])cc21	> 10	> 10			

Source: ChEMBL document CHEMBL4364270, “Structure-activity relationship studies on Bax activator SMBA1 for the treatment of ER-positive and triple-negative breast cancer” (Eur J Med Chem, 2019)
